Experiment [1] concerns the target T1, D(1A) dopamine receptor (Rattus norvegicus, UniProt P18901). As to the kind of experiment: Binding affinity using [125 I] SCH 23982 radioligand competitive binding assay on dopamine receptor D1.
Experiment [2] has as its target T2, D(2) dopamine receptor (Rattus norvegicus, UniProt P61169). As to the kind of experiment: Binding affinity using [3H]-spiperone radioligand competitive binding assay against dopamine receptor D2. In a few lines:
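Rat striatal membranes in Tris pH 7.4 buffer with salts and ascorbate. [3H]spiperone at 300 pM final; nonspecific binding with 10 μM YM-09151-2. Incubated 20 min at 37 °C, then filtered. Ki derived from IC50 by Cheng-Prusoff.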

Experiment [3] has as its system D1 dopamine receptor (Cyprinus carpio). As to the kind of experiment: Intrinsic activity measured relative to dopamine on D1C(R) receptor.
In experiment [4] the target is T2, D(2) dopamine receptor. As to the kind of experiment: Concentration required to inhibit 50% dopamine receptor D2 in a cell free homogenate of intermediate lobe of pituitary gland. In kind it is functional.
Experiment [5] relates to Rattus norvegicus. As to the kind of experiment: Rat rotation experiments were conducted to evaluate rational behavior of the rats by administering at a dose of 65 umol/Kg subcutaneously. In kind it is functional. In a few lines:
(§1)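 Rats with unilateral 6-hydroxydopamine lesions of the nigrostriatal bundle. Compound given subcutaneously or orally at the stated dose. Net contralateral rotations counted over 2 h after dosing and reported as mean ± SEM; negative values indicate ipsilateral turning.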

In experiment [6] the test system is Rattus norvegicus. As to the kind of experiment: Rat rotation experiments were conducted to evaluate rational behavior of the rats by administering at a dose of 260 umol/kg subcutaneously. In kind it is functional. The essentials: as §1
The test system of experiment [7] is Rattus norvegicus. As to the kind of experiment: Rat rotation experiments were conducted to evaluate rational behavior of the rats by administering at a dose of 130 umol/kg subcutaneously. In kind it is functional. The essentials: as §1
Experiment [8] is described as follows: Intrinsic activity relative to dopamine at D-2 receptor. In kind it is functional.
For experiment [9], the target named is T1, D(1A) dopamine receptor. As to the kind of experiment: Inhibition of Dopamine receptor D1 activity by functional cyclase assay using cell free homogenate of rat striatum. In kind it is tissue-based. The essentials:
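Adenylate cyclase stimulation in cell-free homogenate of rat striatum. EC50 is the concentration giving half-maximal stimulation of cAMP production.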

The test system of experiment [10] is Rattus norvegicus. As to the kind of experiment: Rat rotation experiments were conducted to evaluate rational behavior of the rats by administering at a dose of 30 umol/kg subcutaneously. In kind it is functional. In a few lines: as §1
For experiment [11], the target named is D(1A) dopamine receptor (Rattus norvegicus) (UniProt P18901). As to the kind of experiment: Intrinsic activity was measured in relative to dopamine on D1C(S) receptor.
Chain of D(1A) dopamine receptor (Rattus norvegicus) (P18901 whole entry, looked up): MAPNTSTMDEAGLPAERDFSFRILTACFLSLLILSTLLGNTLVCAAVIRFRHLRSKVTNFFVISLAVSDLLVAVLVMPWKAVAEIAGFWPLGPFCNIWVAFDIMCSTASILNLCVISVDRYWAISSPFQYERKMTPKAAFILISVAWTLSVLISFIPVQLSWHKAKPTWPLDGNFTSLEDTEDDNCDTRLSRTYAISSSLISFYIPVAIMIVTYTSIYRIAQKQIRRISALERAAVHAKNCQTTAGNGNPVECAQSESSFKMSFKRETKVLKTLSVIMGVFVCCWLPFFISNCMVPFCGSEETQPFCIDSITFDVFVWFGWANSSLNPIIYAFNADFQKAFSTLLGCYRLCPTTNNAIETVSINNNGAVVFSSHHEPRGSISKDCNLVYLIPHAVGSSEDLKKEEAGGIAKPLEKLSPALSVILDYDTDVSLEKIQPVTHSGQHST
The test system of experiment [12] is Rattus norvegicus. As to the kind of experiment: Rat rotation experiments were conducted to evaluate rational behavior of the rats by administering at a dose of 15 umol/kg subcutaneously. In kind it is functional. In a few lines: as §1

Here are results for 27 compounds from ChEMBL document CHEMBL1125832, “Synthesis and dopaminergic activity of 3-substituted 1-(aminomethyl)-3,4-dihydro-5,6-dihydroxy-1H-2-benzopyrans: characterization of an auxiliary binding region in the D1 receptor” (J Med Chem, 1991).

SMILES strings stand for the structures. Some results are limits rather than exact numbers.

T1 sequence (P18901 whole entry): as the sequence (P18901 whole entry, looked up) above
T2 sequence (P61169 whole entry): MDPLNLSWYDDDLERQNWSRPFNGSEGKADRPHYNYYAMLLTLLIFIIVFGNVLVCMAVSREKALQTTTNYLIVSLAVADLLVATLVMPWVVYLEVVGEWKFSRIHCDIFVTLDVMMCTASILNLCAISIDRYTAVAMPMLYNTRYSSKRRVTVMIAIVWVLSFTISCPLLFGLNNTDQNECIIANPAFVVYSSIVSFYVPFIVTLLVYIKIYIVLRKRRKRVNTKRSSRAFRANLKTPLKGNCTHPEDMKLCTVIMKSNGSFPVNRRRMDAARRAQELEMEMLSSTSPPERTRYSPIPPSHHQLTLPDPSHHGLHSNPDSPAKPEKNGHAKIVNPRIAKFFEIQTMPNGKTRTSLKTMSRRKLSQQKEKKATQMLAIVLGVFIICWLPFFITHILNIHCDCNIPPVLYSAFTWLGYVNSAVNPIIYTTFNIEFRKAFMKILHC

For the compound `Oc1ccc2c(c1O)CC(C1CCCCC1)O[C@H]2CNC1CC1` (stereo partly drawn), the Ki on D(1A) dopamine receptor [1] was determined as 329 nM; on D(2) dopamine receptor [2] it was 636 nM. Moreover, in experiment [3], the Intrinsic activity is 71%. The half-maximal effective concentration (EC50) at D(2) dopamine receptor [4] was greater than 10000 nM.
For `NC[C@@H]1OCCc2c1ccc(O)c2O`, the results for the Activity in the experiment on Rattus norvegicus [5], with Rattus norvegicus [6] and in the experiment on Rattus norvegicus [7] were 93, 584 and 286, respectively. Further, the results for the Ki at D(1A) dopamine receptor [1] and at D(2) dopamine receptor [2] were 1030 nM and 4610 nM, respectively. Moreover, the Intrinsic activity in experiment [8] was 96%. Further, at D(2) dopamine receptor [4], it took 2850 nM to reach a half-maximal effect (EC50).
For the compound `COc1ccc(CC2Cc3c(ccc(O)c3O)[C@H](CN)O2)cc1` (stereo partly drawn), the results for the Ki on D(1A) dopamine receptor [1] and at D(2) dopamine receptor [2] were 2650 nM and 2710 nM, respectively. At D(2) dopamine receptor [4], this compound had an EC50 greater than 10000 nM.
`C#CCNC[C@@H]1OC(C2CCCCC2)Cc2c1ccc(O)c2O` (stereo partly drawn): the Ki on D(1A) dopamine receptor [1] stood at 4730 nM; at D(2) dopamine receptor [2], 11500 nM. Besides, the Intrinsic activity in experiment [3] was 87%. Besides, the 50% effective concentration (EC50) at D(2) dopamine receptor [4] is greater than 10000 nM.
On to `CCCCC1Cc2c(ccc(O)c2O)[C@H](CN)O1` (stereo partly drawn), for which the values for the Ki at D(1A) dopamine receptor [1] and at D(2) dopamine receptor [2] were 870 nM and 825 nM, respectively. The Intrinsic activity in experiment [8] was 80%; in experiment [3], 151%. Also, the midpoint of the response on D(2) dopamine receptor [4], the EC50, lay at 359 nM.
For the compound `NC[C@@H]1OC(COc2ccccc2)Cc2c1ccc(O)c2O` (stereo partly drawn), the results for the Ki at D(1A) dopamine receptor [1] and on D(2) dopamine receptor [2] were 374 nM and 1280 nM, respectively. The EC50 is 39.8 nM at D(1A) dopamine receptor [9] and greater than 10000 nM on D(2) dopamine receptor [4]. Moreover, the Activity in the experiment on Rattus norvegicus [10] was 514; in the experiment with Rattus norvegicus [12], 467. In addition, the Intrinsic activity in [11] is 64%; in experiment [3], 51%.
With `NC[C@@H]1OC(C23C[C@H]4C[C@@H](C2)C[C@@H](C3)C4)Cc2c1ccc(O)c2O` (stereo partly drawn), on D(2) dopamine receptor [4], the EC50 was greater than 10000 nM.
On to `C=CCN(C)C[C@@H]1OC(C2CCCCC2)Cc2c1ccc(O)c2O` (stereo partly drawn), for which the Ki at D(1A) dopamine receptor [1] came out at 3190 nM; at D(2) dopamine receptor [2], 2600 nM. This compound also gave an EC50 at D(2) dopamine receptor [4] greater than 10000 nM.
Regarding `NC[C@@H]1OC(C(c2ccccc2)c2ccccc2)Cc2c1ccc(O)c2O` (stereo partly drawn), the Ki at D(1A) dopamine receptor [1] was found to be 530 nM; at D(2) dopamine receptor [2], 2610 nM. In addition, at D(2) dopamine receptor [4], the EC50 was greater than 10000 nM.
As to `NC[C@@H]1OC(Cc2ccccc2)Cc2c1ccc(O)c2O` (stereo partly drawn), the Ki on D(1A) dopamine receptor [1] is 443 nM; at D(2) dopamine receptor [2], 1470 nM. The Intrinsic activity in experiment [3] was determined as 93%. For the same compound, the EC50 at D(2) dopamine receptor [4] is greater than 10000 nM.
As for `NC[C@@H]1OC(CC2CCCC2)Cc2c1ccc(O)c2O` (stereo partly drawn), the Ki at D(1A) dopamine receptor [1] was 30.4 nM; at D(2) dopamine receptor [2] it was 776 nM. Moreover, the Intrinsic activity amounted to 76% in [8] and 124% in experiment [3]. In addition, on D(2) dopamine receptor [4], the EC50 is 427 nM.
For the compound `NC[C@@H]1OC(C2CCCCCCC2)Cc2c1ccc(O)c2O` (stereo partly drawn), the Ki at D(1A) dopamine receptor [1] was 88.7 nM; at D(2) dopamine receptor [2] it was 342 nM. The Intrinsic activity in experiment [8] is 70%. The same compound yielded an EC50 at D(2) dopamine receptor [4] of 760 nM.
On to `Oc1ccc2c(c1O)CC(C1CCCCC1)O[C@H]2CNCc1ccccc1` (stereo partly drawn), for which the Ki at D(1A) dopamine receptor [1] is greater than 10000 nM; at D(2) dopamine receptor [2], 2450 nM. At D(2) dopamine receptor [4], the EC50 was greater than 10000 nM.
As to `CNC[C@@H]1OC(C2CCCCC2)Cc2c1ccc(O)c2O` (stereo partly drawn), the Ki on D(1A) dopamine receptor [1] was determined as 14.1 nM; on D(2) dopamine receptor [2] it was 724 nM. The compound further came in with an EC50 at D(2) dopamine receptor [4] greater than 10000 nM.
Regarding `NC[C@@H]1OC(COCc2ccccc2)Cc2c1ccc(O)c2O` (stereo partly drawn), the Ki was 2290 nM at D(1A) dopamine receptor [1] and 386 nM at D(2) dopamine receptor [2]. The Intrinsic activity in experiment [8] was found to be 78%; in experiment [3], 107%. The compound further returned an EC50 on D(2) dopamine receptor [4] of 204 nM.
In the case of `CCCCCCC1Cc2c(ccc(O)c2O)[C@H](CN)O1` (stereo partly drawn), the inhibition constant (Ki) at D(1A) dopamine receptor [1] is 704 nM; at D(2) dopamine receptor [2], 5540 nM. The values for the 50% effective concentration (EC50) at D(1A) dopamine receptor [9] and on D(2) dopamine receptor [4] were 23.4 nM and 782 nM, respectively. In addition, the Intrinsic activity was found to be 80% in experiment [8], 84% in experiment [11] and 90% in [3].
`CC[C@H]1Cc2c(ccc(O)c2O)[C@H](CN)O1`: the inhibition constant (Ki) at D(1A) dopamine receptor [1] is 1760 nM; at D(2) dopamine receptor [2] it was greater than 10000 nM. Moreover, the values for the Intrinsic activity in [8] and in experiment [3] were 76% and 92%, respectively. At D(2) dopamine receptor [4], this compound registered an EC50 of 5130 nM.
`C#CCC1Cc2c(ccc(O)c2O)[C@H](CN)O1` (stereo partly drawn): the Ki was determined as 407 nM at D(1A) dopamine receptor [1] and 1070 nM at D(2) dopamine receptor [2]. The Intrinsic activity in experiment [8] amounted to 100%. The EC50 on D(2) dopamine receptor [4] stood at 286 nM.
As to `C#CCN(C)C[C@@H]1OC(C2CCCCC2)Cc2c1ccc(O)c2O` (stereo partly drawn), the Ki was 2510 nM at D(1A) dopamine receptor [1] and greater than 10000 nM at D(2) dopamine receptor [2]. The compound further showed an EC50 on D(2) dopamine receptor [4] greater than 10000 nM.
As to `COc1cccc(C2Cc3c(ccc(O)c3O)[C@H](CN)O2)c1` (stereo partly drawn), the Ki on D(1A) dopamine receptor [1] worked out at 310 nM; at D(2) dopamine receptor [2], 764 nM. Also, in [3], the Intrinsic activity came to 107%. The EC50 on D(2) dopamine receptor [4] is greater than 10000 nM.
With `NC[C@@H]1OC(c2ccc(Br)cc2)Cc2c1ccc(O)c2O` (stereo partly drawn), the Ki on D(1A) dopamine receptor [1] turned out to be 52 nM; at D(2) dopamine receptor [2], 2090 nM. Also, the figures for the Intrinsic activity in experiment [8] and in experiment [3] were 94% and 106%, respectively. On D(2) dopamine receptor [4], this compound showed a half-maximal effective concentration (EC50) of 358 nM.
On to `OCCCNC[C@@H]1OC(C2CCCCC2)Cc2c1ccc(O)c2O` (stereo partly drawn), for which the Ki at D(1A) dopamine receptor [1] is 3140 nM; on D(2) dopamine receptor [2], 12300 nM. In addition, in [3], the Intrinsic activity turned out to be 58%. On D(2) dopamine receptor [4], the EC50 was greater than 10000 nM.
As for `NC[C@@H]1OC(c2cccc(O)c2)Cc2c1ccc(O)c2O` (stereo partly drawn), the results for the Ki at D(1A) dopamine receptor [1] and at D(2) dopamine receptor [2] were 0.49 nM and 590 nM, respectively. For the same compound, in [8], the Intrinsic activity turned out to be 111%. Besides, on D(2) dopamine receptor [4], a half-maximal effect (EC50) was put at 192 nM.
Regarding `CC[C@@H]1Cc2c(ccc(O)c2O)[C@H](CN)O1`, the Ki on D(1A) dopamine receptor [1] came out at 167 nM; on D(2) dopamine receptor [2] it was 3530 nM. In addition, the Intrinsic activity in experiment [8] is 81%; in experiment [3], 89%. The same compound returned a half-maximal effective concentration (EC50) on D(2) dopamine receptor [4] of 10800 nM.
As for `NC[C@@H]1OC2(CCCCC2)Cc2c1ccc(O)c2O`, the values for the Ki on D(1A) dopamine receptor [1] and on D(2) dopamine receptor [2] were 479 nM and 4680 nM, respectively. Moreover, the Intrinsic activity in [8] is 56%; in experiment [3], 65%. Besides, the response on D(2) dopamine receptor [4] was half-maximal at 6680 nM (EC50).
Take `NC[C@@H]1OC(c2ccc(I)cc2)Cc2c1ccc(O)c2O` (stereo partly drawn): the Ki at D(1A) dopamine receptor [1] is 13.7 nM; at D(2) dopamine receptor [2] it was 1050 nM. The Intrinsic activity in [3] turned out to be 161%. The compound also displayed an EC50 on D(2) dopamine receptor [4] greater than 10000 nM.
Consider `NC[C@@H]1OC(CCc2ccccc2)Cc2c1ccc(O)c2O` (stereo partly drawn), for which the values for the Ki at D(1A) dopamine receptor [1] and on D(2) dopamine receptor [2] were 248 nM and 670 nM, respectively. Also, the EC50 on D(1A) dopamine receptor [9] is 18.9 nM; on D(2) dopamine receptor [4], greater than 10000 nM. Besides, the figures for the Intrinsic activity in [11] and in experiment [3] were 78% and 76%, respectively.

In general, Ki refers to the equilibrium dissociation constant of an inhibitor or competing ligand from its target. A lower Ki goes with a stronger hold on the target. One may read the EC50 as the concentration needed to bring the measured effect to its halfway point. Low readings indicate an effect from little substance, high ones a need for much substance.
